# Experimental data reported in the RNAGym collection of RNA variant scans (doi:10.1126/science.aae0568).
# Fewer inactive variants are shown than the library holds.
# B1: tRNA (parent)
# chain: GUUCCGUUGGCGUAAUGGUAACGCGUCUCCCUCCUAAGGAGAAGACUGCGGGUUCGAGUCCCGUACGGAACG
# Variants of: B1
# Experiment: yeast fitness relative to wild type (ratio to wild type); higher = fitter; tRNA-Arg(CCU), competitive growth, 37 C, YPD
# How it was run: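 Start and end populations of a pooled competition were compared by 100-nucleotide paired-end sequencing of gene amplicons. The Saccharomyces cerevisiae strains carried tRNA-Arg(CCU) gene variants at the native genomic locus, synthesised with a 3% per-site mutation rate at 69 sites, and competed in YPD at 37°C for 24 hours in six parallel replicates. Darwinian fitness relative to wild type was based on the change in genotype frequencies. Genotypes required ≥ 100 starting reads, and estimates < 0.5 were set to 0.5.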
row,Variant,yeast fitness
1,U19G U28G A36U C46U C61U,≤ 0.5
2,A21G C22G G25A G63A A69U,≤ 0.5
3,G12A G67C,0.848
4,U2G U28A C29G G51A G56A G67C,≤ 0.5
5,G44A G63C,0.826
6,C22G C29U C31A A65G,≤ 0.5
7,C33G A37U A40C A69U,0.543
8,A14G A69U A70C,0.726
9,A42U G51C C62U C66U,0.708
10,U16C C24U C30U C62A,≤ 0.5
11,A20U G68U,0.792
12,G38A C46A G50A U53C,0.596
13,C34A G41C,0.757
14,C49U G68A,0.85
15,G6U U35G A69U,1.03
16,C5G C24U C46A G68U,≤ 0.5
17,C5U A20C C29A C49G A57G,≤ 0.5
18,U3A C55G A65C,≤ 0.5
19,C24A U47G G58A C62A,≤ 0.5
20,A15G C31G U35C A43C A57C G58A,≤ 0.5
21,C4G U53A A65C,≤ 0.5
22,A36U A42U C46U G56C C61G A65U G67A A70G,≤ 0.5
23,U26C C31G,0.875
24,C31A A43C A45C,≤ 0.5

row,Variant,yeast fitness
1,U2A C55U,0.661
2,C5A C30A G51A,≤ 0.5
3,C29G C46U A57G C61U,≤ 0.5
4,C5A A40G C46A,0.773
5,C11U A14U U28A C33U,0.535
6,U2G G6A C27U A36U C60G,0.526
7,C27U C31A U35G C55G,≤ 0.5
8,A40C C49G A65G,0.584
9,C4U U26A G52C,0.569
10,A21U C22G A69U,0.613
11,G12C U16A C60G C61U,≤ 0.5
12,U26A C34G G56A,0.565
13,C5A C46U,0.997
14,G25C G50A,1
15,G23C A42G G56A,≤ 0.5
16,G48A G51A,1.04
17,C5U A43G G48A,0.678
18,A14U C34G A43C A70U,≤ 0.5
19,A42U C61U,0.827
20,U2G C34U A36C,≤ 0.5
21,U28C C66A,0.689
22,G6A U16G A21G A40G A42U,0.535
23,U3C A40G C46A C62G A69U,≤ 0.5
24,A15C G68U,0.735

row,Variant,yeast fitness
1,G9C G44C C61U,0.584
2,C5A A14C A45G,≤ 0.5
3,C34A A45G G63C,0.676
4,U8C C60A,0.737
5,A43G C55U,0.711
6,G18C U28C,0.663
7,C11G U13A U16G U26A C66U,≤ 0.5
8,A40G U53A G63A,≤ 0.5
9,A14C G18C U28A C30G A43G A57G C60U A65C G67U,0.557
10,U8G U26C C60U,≤ 0.5
11,C30A C34G G50A C62U C66A,≤ 0.5
12,U13G U35G A40G C61A,≤ 0.5
13,G25A C46A G52C G68A,≤ 0.5
14,C4U U7A C22U U54C C66U G68C A69U,≤ 0.5
15,C30A G38A G52A C55A A65C,≤ 0.5
16,U16C U26A G67C,0.657
17,U7C U35G U64C A70G,≤ 0.5
18,G12C A21C C60A,≤ 0.5
19,G23A A40U A70G,0.537
20,U3C G6A U16C G17A,≤ 0.5
21,G6A C22G U53A,≤ 0.5
22,A15U C22G C62U,≤ 0.5
23,C4G U16A,0.9
24,C46G C49A G67A,0.606

row,Variant,yeast fitness
1,C4G A14U G23A G56C,≤ 0.5
2,C22U C31A A37C U47C G67A,≤ 0.5
3,C4G C31U A57U,0.665
4,U3A A14U C60U C62U A70G,0.651
5,U13C G58C A69U,0.7
6,G6A A36C A40U,≤ 0.5
7,C31U U47A G51U,≤ 0.5
8,U8A A14G C24G A65C,≤ 0.5
9,A15G C24G U26A,0.656
10,C27G A36G G52C,≤ 0.5
11,C5U U32C A70U,0.66
12,G56A G63A,0.726
13,A21U G50A C62G,0.601
14,C60G A69U,0.655
15,C31G C46U,0.998
16,U7A G41A C61A,≤ 0.5
17,G9A U53A A65C A70C,≤ 0.5
18,C4U U7C A57U C61U,≤ 0.5
19,U32C C49U A65C,0.793
20,C29G G48A U59C,≤ 0.5
21,U2A C4U U8G C31A G44C A65G,≤ 0.5
22,U2G C5A G10C,≤ 0.5
23,C4G A14U C24U C49G,≤ 0.5
24,U3A A14C C24G C33G,≤ 0.5

row,Variant,yeast fitness
1,U28A G56C G67U,0.525
2,U28C C33G A40G G51C C61U A65U,≤ 0.5
3,C11U C31G C34G A43U C61U A65U,≤ 0.5
4,U7A U32A C61G,≤ 0.5
5,C27G G52A G63A,0.533
6,A15G G50A U54A A57C,0.583
7,C11G A14U C34A,0.528
8,G10A A15U A36U A70C,≤ 0.5
9,C24A C29G U32G G38A U47A,≤ 0.5
10,C22A U28C A42G U47A,0.64
11,C29G C33G U35G G44A A57G C66U A69U,≤ 0.5
12,U3G U8A C31A A69C A70G,≤ 0.5
13,C4A G9A U16A C30U A40G C46U,≤ 0.5
14,U19C A21U A69U,0.691
15,U28A G44A G68A,0.544
16,U7A A15U,0.587
17,G9C C34G G51A A70G,≤ 0.5
18,C5A C27U A36U,≤ 0.5
19,G41C A42U,0.79
20,G10A C24G C34U,≤ 0.5
21,A37C A69U,1.03
22,C24A A37C G38A,0.61
23,A14G C29G A42C,≤ 0.5
24,U16A C30A A42C,0.558

row,Variant,yeast fitness
1,G52C G67A,0.709
2,U7C G18A C31A G56C,≤ 0.5
3,A20G G38C A40C,0.662
4,C49A U53C C62G,0.598
5,U19A C31U,0.954
6,C11U G56A G67U,0.526
7,G51U A70G,0.707
8,A57U C66U G68C A69U,≤ 0.5
9,U3G G25A A45C A69U,0.814
10,A45U G50U G68C A69U,≤ 0.5
11,G23A A36U,0.536
12,C27A G52A U54A,≤ 0.5
13,C29U C49A G67C,≤ 0.5
14,C24U C27A G50U,≤ 0.5
15,C4U G48C C66U,0.729
16,U32G G67C,0.59
17,U8A C22G A36U,≤ 0.5
18,C24A C29U G67U,0.591
19,U7G C11G C34U G41A C49U,≤ 0.5
20,A37C A43C A70U,0.622
21,A20C A40G C60G,≤ 0.5
22,A42C A57U,0.688
23,C4A G25A,1.03
24,A45G A69C,0.912

row,Variant,yeast fitness
1,U7G C27G A40U G58C,≤ 0.5
2,U16A A21U G23C U47C,≤ 0.5
3,A21U G52A G58A,≤ 0.5
4,A15U G23A C34A C49G A57G,0.57
5,U7A C55U,0.555
6,C30U C31U C49A,≤ 0.5
7,A14U C22G A42C C66U,≤ 0.5
8,A45C G51A C55A,0.516
9,C34G A43C C49U G56A,≤ 0.5
10,C29U G41C G56A C60G C62G,≤ 0.5
11,C11A A21U C55U,0.788
12,G6A G12A C34U G41A,0.556
13,U2A C5A G68C,≤ 0.5
14,U7A A14G U28G C30U,≤ 0.5
15,G51A G63U C66A,≤ 0.5
16,U7A G12A,0.783
17,A15C C55U A65G,≤ 0.5
18,C27U C66G,0.744
19,U8C U19G A45C,≤ 0.5
20,C4A G6C U8A A20C A21U C33U C46U A57G,≤ 0.5
21,G9A C24U A40U A57C,≤ 0.5
22,G10A G52C,0.528
23,C24U A37G G39A G48C,≤ 0.5
